These results are taken from ChEMBL document CHEMBL1221207, “Expanding the promiscuity of a natural-product glycosyltransferase by directed evolution” (Nat Chem Biol, 2007).

Assay [1] has as its system T1, Oleandomycin glycosyltransferase (Streptomyces antibioticus), Q53685 [P67T,S132F,A242V].
T1 sequence (whole entry): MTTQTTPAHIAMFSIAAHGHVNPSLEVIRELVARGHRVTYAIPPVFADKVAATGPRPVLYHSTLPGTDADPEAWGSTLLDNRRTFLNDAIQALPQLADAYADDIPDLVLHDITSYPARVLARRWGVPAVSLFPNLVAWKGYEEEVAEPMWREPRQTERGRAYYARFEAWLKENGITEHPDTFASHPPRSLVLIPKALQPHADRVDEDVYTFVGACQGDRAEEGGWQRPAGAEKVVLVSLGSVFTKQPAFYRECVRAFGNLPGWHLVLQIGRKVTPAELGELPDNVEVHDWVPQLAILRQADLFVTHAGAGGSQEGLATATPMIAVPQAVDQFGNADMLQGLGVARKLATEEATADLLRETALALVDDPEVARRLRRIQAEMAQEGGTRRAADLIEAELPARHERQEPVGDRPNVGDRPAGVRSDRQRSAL
In words: Activity of Streptomyces antibioticus OleD P67T/S132F/A242V mutant assessed as conversion rate of compound to produce glucoside 3 using NDP sugar donor UDP-4-deoxy-glucose after 3 hrs by HPLC. An outline of the steps:
(§1)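 End-point donor-specificity assay with purified OleD enzyme. Percentage conversion was read after 3 h. Quenched reactions were run by reverse-phase C18 HPLC with a 10–90% CH3CN gradient in 0.1% formic acid/H2O over 20 min at 1 ml min–1, with detection at 254 nm. Products were identified by LC-MS, by comparison to standards where available, and by fluorescence.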

For assay [2], the target named is T2, Oleandomycin glycosyltransferase (Streptomyces antibioticus) (UniProt Q53685).
T2 sequence (whole entry): T1 sequence (whole entry) with T67P, F132S, V242A
In words: Activity of Streptomyces antibioticus wild-type OleD assessed as conversion rate of compound to produce glucoside 3 using NDP sugar donor UDP-6-thio-glucose after 3 hrs by HPLC. Summed up: as §1

The target in assay [3] is T2, Oleandomycin glycosyltransferase (Streptomyces antibioticus). Briefly: Activity at Streptomyces antibioticus wild-type OleD assessed as as rate of glucoside formation measured as nanomoles of product formed per minute per mg of enzyme.
Assay [4] shares this target. Briefly: Activity of Streptomyces antibioticus wild-type OleD assessed as conversion rate of compound to produce glucoside 3 using NDP sugar UDP-6-deoxy-glucose after 3 hrs by HPLC. Summed up: as §1
Assay [5] deals with T1, Oleandomycin glycosyltransferase (Streptomyces antibioticus), Q53685 [P67T,S132F,A242V]. Briefly: Activity of Streptomyces antibioticus OleD P67T/S132F/A242V mutant assessed as as rate of glucoside formation measured as nanomoles of product formed per minute per mg of enzyme.
For assay [6] the test system is unchanged. Briefly: Activity of Streptomyces antibioticus OleD P67T/S132F/A242V mutant assessed as conversion rate of compound to produce glucoside 3 using NDP sugar donor UDP-2-amino-glucose after 3 hrs by HPLC. Summed up:
as §1

Assay [7] relates to T3, Oleandomycin glycosyltransferase (Streptomyces antibioticus), Q53685 [P67T].
T3 sequence (whole entry): T1 sequence (whole entry) with F132S, V242A
Briefly: Activity of Streptomyces antibioticus OleD P67T mutant assessed as conversion rate of compound to produce glucoside 3 using NDP sugar donor UDP-glucose after 3 hrs by HPLC. Summed up: as §1

Assay [8] shares this test system. In words: Activity of Streptomyces antibioticus OleD P67T mutant assessed as conversion rate of compound to produce glucoside 3 using NDP sugar donor UDP-6-deoxy-glucose after 3 hrs by HPLC. An outline of the steps: as §1
The subject of assay [9] is T4, Oleandomycin glycosyltransferase (Streptomyces antibioticus), Q53685 [A242V].
T4 sequence (whole entry): T1 sequence (whole entry) with T67P, F132S
In words: Activity of Streptomyces antibioticus OleD A242V mutant assessed as conversion rate of compound to produce glucoside 3 using NDP sugar donor UDP-6-deoxy-glucose after 3 hrs by HPLC. An outline of the steps: as §1

Assay [10] deals with T3, Oleandomycin glycosyltransferase (Streptomyces antibioticus), Q53685 [P67T]. In words: Activity of Streptomyces antibioticus OleD P67T mutant assessed as conversion rate of compound to produce glucoside 3 using NDP sugar donor UDP-xylose after 3 hrs by HPLC. Summed up:
as §1

Assay [11] concerns T4, Oleandomycin glycosyltransferase (Streptomyces antibioticus), Q53685 [A242V]. In words: Activity of Streptomyces antibioticus OleD A242V mutant assessed as conversion rate of compound to produce glucoside 3 using NDP sugar donor UDP-xylose after 3 hrs by HPLC. An outline of the steps: as §1
In assay [12] the test system is T1, Oleandomycin glycosyltransferase (Streptomyces antibioticus), Q53685 [P67T,S132F,A242V]. Briefly: Activity of Streptomyces antibioticus OleD P67T/S132F/A242V mutant assessed as conversion rate of compound to produce glucoside 3 using NDP sugar donor UDP-4-amino-6-deoxy-glucose after 3 hrs by HPLC. Summed up:
as §1

Assay [13] shares this test system. In words: Activity of Streptomyces antibioticus OleD P67T/S132F/A242V mutant assessed as conversion rate of compound to produce glucoside 3 using NDP sugar […] after 3 hrs by HPLC. An outline of the steps: as §1
In assay [14] the test system is T4, Oleandomycin glycosyltransferase (Streptomyces antibioticus), Q53685 [A242V]. In words: Activity of Streptomyces antibioticus OleD A242V mutant assessed as conversion rate of compound to produce glucoside 3 using NDP sugar donor UDP-6-azido-glucose after 3 hrs by HPLC. Summed up:
as §1

Changes are numbered by the printed parent chain.

As for `Cc1cc(=O)oc2cc(O)ccc12`, the Activity was determined as 22% in [1]; 1% in [2]; 2.5 nmol/min in assay [3]; 6% in assay [4]; 84 nmol/min in [5]; 24% in assay [6]. The Activity in assay [7] was determined as 51%; in [8] it was 11%; in assay [9], 6%; in [10] it was 2%; in assay [11] it was 2%; in assay [12] it was 47%. The Activity is 21% in assay [13] and 2% in [14].
